These results are taken from ChEMBL document CHEMBL3860087, “New Broad-Spectrum Antibacterial Amphiphilic Aminoglycosides Active against Resistant Bacteria: From Neamine Derivatives to Smaller Neosamine Analogues” (J Med Chem, 2016).

In one series the test system is Klebsiella pneumoniae. The series is described as follows: Antibacterial activity against Klebsiella pneumoniae ATCC 700603 by microdilution method. The format is functional. The method, boiled down:
(§1)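 Strains grown overnight at 37 °C on trypticase soy agar; MIC by broth microdilution from fresh culture in cation-adjusted Mueller–Hinton broth, starting inoculum 10^6 cells, following CLSI recommendations.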
(In general: Broth dilution looks for growth in wells or tubes with falling amounts of substance.)

The subject of series [1] is Staphylococcus aureus. The series is described as follows: Antibacterial activity against NorA expressing Staphylococcus aureus 1 by microdilution method.
Series [2] concerns Pseudomonas aeruginosa. Put plainly: Antibacterial activity against MexXY expressing Pseudomonas aeruginosa PA22 by microdilution method. The format is functional. The method in brief:
as §1

Series [3] deals with Acinetobacter lwoffii. The series is described as follows: Antibacterial activity against Acinetobacter lwoffii ATCC 17925 by microdilution method. The series is classed as functional. The method, boiled down:
as §1

Series [4] deals with Escherichia coli. Put plainly: microbe, parasite or virus in culture. Conditions: ATCC 25922.
Series [5] relates to Pseudomonas aeruginosa. The series is described as follows: Antibacterial activity against Pseudomonas aeruginosa ATCC 27853 by microdilution method. The series is classed as functional. The method in brief: as §1
Series [6] relates to Escherichia coli. The series is described as follows: Antibacterial activity against AAC6'-IB expressing Escherichia coli PAZ505H8101 by microdilution method. The format is functional. The method, boiled down:
as §1

Series [7] concerns Escherichia coli. The series is described as follows: Antibacterial activity against ANT2''-IA expressing Escherichia coli L8058.1 by microdilution method. The series is classed as functional. The method, boiled down: as §1
Series [8] concerns Staphylococcus aureus. Put plainly: Antibacterial activity against Staphylococcus aureus ATCC 25923 by microdilution method. The format is functional. The method in brief: (§2)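 Broth microdilution per CLSI in cation-adjusted Mueller–Hinton broth. Strains were grown overnight at 37 °C on trypticase soy agar, and a fresh culture was used. Starting inoculum was 10^6 cells.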
The nature of series [9]: Cytotoxicity against mouse J774 cells assessed as cell viability at 10 uM after 24 hrs by MTT assay relative to control. Conditions: J774 cells, read-out: Activity. The series is classed as toxicity, cell-based. The method in brief: (§3)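 Murine J774 macrophages exposed 24 h to 10 or 30 μM compound, then 1 h with 0.2 mg/mL MTT; reaction stopped with DMSO, OD read at 570 nm as metabolic-activity viability. Number of independent experiments given per value.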
(In general: Tetrazolium assays rely on reduction of a dye to a coloured formazan, in cell work by metabolically active cells.)

In series [10] the test system is Staphylococcus aureus. The series is described as follows: Antibacterial activity against healthcare-acquired methicillin-resistant Staphylococcus aureus ATCC 33592 by microdilution method. The format is functional. The method in brief:
as §2

The subject of series [11] is Pseudomonas aeruginosa. The series is described as follows: Antibacterial activity against AAC6'-2A expressing Pseudomonas aeruginosa F03 by microdilution method. The format is functional. The method, boiled down:
as §1

Series [12] can be described thus: Cytotoxicity against mouse J774 cells assessed as cell viability at 30 uM after 24 hrs by MTT assay relative to control. The format is toxicity, cell-based. Conditions: J774 cells, read-out: Activity. The method in brief:
as §3

The test system of series [13] is Pseudomonas aeruginosa. The series is described as follows: Antibacterial activity against triABC deficient Pseudomonas aeruginosa PA406 by microdilution method. The format is functional. The method in brief: as §1
Series [14] concerns Acinetobacter lwoffii. Put plainly: Antibacterial activity against APH3'-VIA expressing Acinetobacter lwoffii AI.88-483 by microdilution method. The format is functional. The method, boiled down:
as §1

The subject of series [15] is Pseudomonas aeruginosa. The series is described as follows: Induction of inner membrane permeabilization of Pseudomonas aeruginosa ATCC 27853 at 5 uM after 15 mins by propidium iodide staining-based fluorescence assay relative to control. The series is classed as functional. The method, boiled down:
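P. aeruginosa ATCC 27853 from TSA colony, overnight in MHB-CA at 37 °C with shaking, diluted 100-fold and grown 4 h to mid-log (OD620 ~0.4–0.5). Suspension (OD600 0.05) with PI (3 mM stock diluted 10^3-fold) plus compound in HEPES (1–10 μM final). Fluorescence ex 540/em 610 nm at 25 °C after 15 min; normalized to CTAB 150 μM (100%) and imipenem (0%).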

For series [16], the system named is Pseudomonas aeruginosa. Put plainly: Induction of inner membrane permeabilization of Pseudomonas aeruginosa ATCC 27853 after 15 mins by propidium iodide staining-based fluorescence assay. The format is functional. The method in brief:
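Mid-log P. aeruginosa (OD620 ~0.4–0.5, grown in CA-MHB at 37 °C, 130 rpm) was adjusted to OD600 0.05. A 3 mM propidium iodide stock was diluted 10^3-fold in the suspension. Compounds in HEPES were added at final 1–10 μM. Fluorescence (ex 540/em 610 nm) was read at 25 °C after 15 min stabilization. Values were normalized to 150 μM CTAB (100%) and imipenem (0%).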

≈ marks a conversion by molar mass, not a printed value.

With `CCCCCCCCCO[C@@H]1[C@@H](N)[C@@H](OC[C@H](O)CN=[N+]=[N-])O[C@H](CN)[C@H]1OCCCCCCCCC`, the MIC was greater than 128 µg/mL against Klebsiella pneumoniae; 2 µg/mL (≈ 3.78 µM) in the series with Staphylococcus aureus [1]; 128 µg/mL (≈ 242 µM) with Pseudomonas aeruginosa [2]; 4 µg/mL (≈ 7.55 µM) in the series on Acinetobacter lwoffii [3]; 32 µg/mL (≈ 60.4 µM) against Escherichia coli [4]; greater than 128 µg/mL in the series with Pseudomonas aeruginosa [5]. Also, the MIC was greater than 128 µg/mL against Escherichia coli [6]; greater than 128 µg/mL against Escherichia coli [7]; 2 µg/mL (≈ 3.78 µM) against Staphylococcus aureus [8]; 2 µg/mL (≈ 3.78 µM) in the series on Staphylococcus aureus [10]; greater than 128 µg/mL against Pseudomonas aeruginosa [11]; greater than 128 µg/mL against Pseudomonas aeruginosa [13]. Besides, the MIC in the series on Acinetobacter lwoffii [14] was greater than 128 µg/mL. Also, the viability at 24 h, 10 µM in [9] was 62.2%. Moreover, the viability at 24 h, 30 µM in [12] amounted to 5.9%.

`CCCCCCCCCO[C@@H]1[C@@H](N)[C@@H](OC[C@H](O)CN)O[C@H](CN)[C@H]1OCCCCCCCCC`: the MIC in the series on Klebsiella pneumoniae was 8 to 16 µg/mL (≈ 15.9 to 31.8 µM); against Staphylococcus aureus [1], 2 µg/mL (≈ 3.97 µM); in the series with Pseudomonas aeruginosa [2], 8 µg/mL (≈ 15.9 µM); against Acinetobacter lwoffii [3] it was 2 µg/mL (≈ 3.97 µM); against Escherichia coli [4], 4 µg/mL (≈ 7.94 µM); against Pseudomonas aeruginosa [5], 8 µg/mL (≈ 15.9 µM). For the same molecule, the MIC worked out at 4 µg/mL (≈ 7.94 µM) with Escherichia coli [6]; 4 µg/mL (≈ 7.94 µM) with Escherichia coli [7]; 2 µg/mL (≈ 3.97 µM) against Staphylococcus aureus [8]; 2 µg/mL (≈ 3.97 µM) in the series with Staphylococcus aureus [10]; 8 µg/mL (≈ 15.9 µM) against Pseudomonas aeruginosa [11]; 8 µg/mL (≈ 15.9 µM) against Pseudomonas aeruginosa [13]. The MIC in the series on Acinetobacter lwoffii [14] was found to be 8 µg/mL (≈ 15.9 µM). In addition, the viability at 24 h, 10 µM in series [9] is 88%. The viability at 24 h, 30 µM in series [12] worked out at 14.4%.

Take `C=CCO[C@H]1O[C@H](CN)[C@@H](OCCCCCCCCC)[C@H](OCCCCCCCCC)[C@H]1N`: the MIC in the series on Klebsiella pneumoniae is 128 µg/mL (≈ 272 µM); against Staphylococcus aureus [1], 4 µg/mL (≈ 8.5 µM); against Pseudomonas aeruginosa [2], greater than 128 µg/mL; in the series on Acinetobacter lwoffii [3] it was 4 to 8 µg/mL (≈ 8.5 to 17 µM); in the series on Escherichia coli [4] it was 32 to 64 µg/mL (≈ 68 to 136 µM); against Pseudomonas aeruginosa [5] it was greater than 128 µg/mL. The MIC was greater than 128 µg/mL in the series on Escherichia coli [6]; greater than 128 µg/mL in the series on Escherichia coli [7]; 4 µg/mL (≈ 8.5 µM) in the series with Staphylococcus aureus [8]; 4 µg/mL (≈ 8.5 µM) with Staphylococcus aureus [10]; greater than 128 µg/mL with Pseudomonas aeruginosa [11]; greater than 128 µg/mL in the series on Pseudomonas aeruginosa [13]. Besides, the MIC against Acinetobacter lwoffii [14] worked out at 32 µg/mL (≈ 68 µM). In addition, in [9], the viability at 24 h, 10 µM was determined as 91.4%. In series [12], the viability at 24 h, 30 µM was found to be 6.6%.

Regarding `CCCCCCCCCO[C@@H]1[C@@H](N)[C@@H](O[C@H]2[C@H](O)[C@@H](O)[C@H](N)C[C@@H]2N)O[C@H](CN)[C@H]1OCCCCCCCCC`, the MIC with Klebsiella pneumoniae was 16 to 32 µg/mL (≈ 27.8 to 55.7 µM); against Staphylococcus aureus [1], 2 µg/mL (≈ 3.48 µM); against Pseudomonas aeruginosa [2] it was 8 to 16 µg/mL (≈ 13.9 to 27.8 µM); with Acinetobacter lwoffii [3] it was 2 to 4 µg/mL (≈ 3.48 to 6.96 µM); with Escherichia coli [4] it was 4 to 8 µg/mL (≈ 6.96 to 13.9 µM); in the series with Pseudomonas aeruginosa [5], 8 to 16 µg/mL (≈ 13.9 to 27.8 µM). Also, the MIC in the series on Escherichia coli [6] was 2 to 4 µg/mL (≈ 3.48 to 6.96 µM); in the series on Escherichia coli [7] it was 4 to 8 µg/mL (≈ 6.96 to 13.9 µM); in the series with Staphylococcus aureus [8] it was 4 µg/mL (≈ 6.96 µM); in the series on Staphylococcus aureus [10], 4 µg/mL (≈ 6.96 µM); against Pseudomonas aeruginosa [11] it was 8 to 16 µg/mL (≈ 13.9 to 27.8 µM); against Pseudomonas aeruginosa [13] it was 8 to 16 µg/mL (≈ 13.9 to 27.8 µM). In the series with Acinetobacter lwoffii [14], the MIC is 32 µg/mL (≈ 55.7 µM). In the series on Pseudomonas aeruginosa [15], this molecule yielded an Activity of 25%. Moreover, in [9], the viability at 24 h, 10 µM was determined as 82.7%. Moreover, in series [12], the viability at 24 h, 30 µM stood at 48.6%.

As for `C=CCO[C@H]1O[C@H](CN)[C@@H](O)[C@H](O)[C@H]1N`, the MIC against Klebsiella pneumoniae, in the series with Staphylococcus aureus [1], against Pseudomonas aeruginosa [2], in the series with Acinetobacter lwoffii [3], in the series on Escherichia coli [4] and against Pseudomonas aeruginosa [5] was greater than 128 µg/mL throughout. Besides, the MIC in the series with Escherichia coli [6], with Escherichia coli [7], in the series on Staphylococcus aureus [8], in the series on Staphylococcus aureus [10], against Pseudomonas aeruginosa [11] and in the series with Pseudomonas aeruginosa [13] was greater than 128 µg/mL throughout. In the series on Acinetobacter lwoffii [14], the MIC is greater than 128 µg/mL. Besides, the viability at 24 h, 10 µM in series [9] was 82.2%. Besides, the viability at 24 h, 30 µM in series [12] was found to be 82.1%.

With `C[C@@H](O)[C@H]1C(=O)N2C(C(=O)O)=C(SCCNC=N)C[C@H]12` [IMIPENEM ANHYDROUS], the Activity in the series on Pseudomonas aeruginosa [16] was 0%.

For `NC[C@H]1O[C@H](O[C@H]2[C@H](O)[C@@H](O)[C@H](N)C[C@@H]2N)[C@H](N)[C@@H](O)[C@@H]1O` [NEAMINE], the MIC is 32 µg/mL (≈ 99.3 µM) against Klebsiella pneumoniae; 8 µg/mL (≈ 24.8 µM) in the series on Staphylococcus aureus [1]; greater than 128 µg/mL against Pseudomonas aeruginosa [2]; 0.5 µg/mL (≈ 1.55 µM) in the series with Acinetobacter lwoffii [3]; 32 µg/mL (≈ 99.3 µM) in the series with Escherichia coli [4]; greater than 128 µg/mL against Pseudomonas aeruginosa [5]. Besides, the MIC is greater than 128 µg/mL against Escherichia coli [6]; 32 µg/mL (≈ 99.3 µM) against Escherichia coli [7]; 16 to 32 µg/mL (≈ 49.6 to 99.3 µM) against Staphylococcus aureus [8]; greater than 128 µg/mL with Staphylococcus aureus [10]; greater than 128 µg/mL against Pseudomonas aeruginosa [11]; 64 µg/mL (≈ 199 µM) in the series on Pseudomonas aeruginosa [13]. In the series with Acinetobacter lwoffii [14], this molecule came in with an MIC greater than 128 µg/mL. In [9], the viability at 24 h, 10 µM was 94.8%. For the same molecule, the viability at 24 h, 30 µM in [12] is 84.4%.
